Screening results (PubChem)
Only some compounds are listed: those with a hit (about 3.3% of all), similar ones and a draw of the others.
XiGFP reactiv – reactivates the inactive X chromosome in mouse fibroblasts | hit rate 0.055% among 360,000 | activation, % at 7.58 µM | XiGFP mouse fibroblasts, % GFP-positive cells imaging, 3 d; cells co-treated with 5-aza-dC sensitizer; scaled so ellipticine positive control = 100%;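 active means mean normalized replicate activation at least 10% and every replicate at or above 10%; inconclusive means only one of the two criteria met; inactive means mean below 10% and not all replicates reach 10%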;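 further: 0% = median of on-plate neutral control wells and 100% = ellipticine 6 µM median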
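Material: SV40-immortalized XiGFP fibroblast cells, line 68-5-11 | Buffer or medium: DMEM containing 5-aza-dC | Dosing: One concentration, pinned | Times: 3 d treatment, 15 min room-temperature fixation | Controls: Ellipticine 6 µM positive control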
FGF22 binding – shifts melting point of recombinant human FGF22; recombinant FGF22 thermal shift, SYPRO orange fluorescence; percent of sucrose octasulfate shift, DMSO zero; activity (Tm shift, normalised), % at 9.99 µM; hit rate 1.5% among 340,000; AID 651658;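 active means mean Tm shift, scaled 0 neutral to 100 positive control, at about 1.3% or above, every replicate too, limit read from the data; inconclusive means no clear call, values can overlap the other calls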
PglD inh – PglD (C. jejuni) enzyme inhibition; purified PglD enzyme, DTNB colorimetric CoA detection; inhibition, % at 12.5 µM; hit rate 0.098% among 360,000; AID 602405; in the data active means inhibition above about 16%, passing the limit was not always enough; inconclusive means no clear call, values can overlap the other calls
DENV2 CPE – protects cells from dengue virus 2 cytopathic effect. DENV2-infected cells, cytopathic effect rescue, plate reader. CPE inhibition, % at 9.99 µM. hit rate 1.7% among 350,000. AID 651640; in the data active means CPE inhibition above about 20%, passing the limit was not always enough; inconclusive means no clear call, values can overlap the other calls; tested in BHK-21 cells;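 further: 0% = median of neutral control wells and 100% = median of positive control wells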
E-selectin induc – induces E-selectin expression in human endothelial cells. hit rate 0.37% among 260,000. HUVEC E-selectin immunofluorescence imaging; normalized: neutral wells 0, TNF-alpha wells 100. P16581. AID 686992. activation, % at 7.58 µM;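 active means mean E-selectin-positive cell signal at least 10% of the positive control, reached in at least 60% of replicates, without over 20% cell loss; inconclusive means no rule given, readout overlaps actives, possibly toxicity-flagged; inactive means the rest, including those meeting only one limit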
Target sequence (P16581 whole entry, looked up): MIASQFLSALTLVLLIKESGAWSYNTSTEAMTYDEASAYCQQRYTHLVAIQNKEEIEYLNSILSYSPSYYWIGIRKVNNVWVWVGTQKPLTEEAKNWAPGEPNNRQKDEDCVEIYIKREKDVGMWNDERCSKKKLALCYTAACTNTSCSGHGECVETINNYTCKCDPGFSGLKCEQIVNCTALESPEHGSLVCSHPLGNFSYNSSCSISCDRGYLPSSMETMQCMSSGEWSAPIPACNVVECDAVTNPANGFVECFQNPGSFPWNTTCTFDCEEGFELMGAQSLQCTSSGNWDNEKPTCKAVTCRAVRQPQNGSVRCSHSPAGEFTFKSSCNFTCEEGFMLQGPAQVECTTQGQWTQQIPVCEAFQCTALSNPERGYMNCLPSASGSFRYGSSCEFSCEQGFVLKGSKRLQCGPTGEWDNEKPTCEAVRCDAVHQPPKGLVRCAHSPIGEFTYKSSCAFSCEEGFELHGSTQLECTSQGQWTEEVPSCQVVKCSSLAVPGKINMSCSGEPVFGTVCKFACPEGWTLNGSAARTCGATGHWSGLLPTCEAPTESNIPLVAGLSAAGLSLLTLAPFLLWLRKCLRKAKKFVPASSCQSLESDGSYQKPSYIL
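Test system – human umbilical vein endothelial cells (HUVEC), E-selectin induction · Input – 3,000 HUVEC seeded per well · Buffer or medium – EGM-2, gelatin · Compound dosing – single-point compound dose · Detection – immunofluorescence imaging · Measure – percent E-selectin-positive cells · Controls – TNF-alpha high, DMSO low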
C2C12 statin – suppression of simvastatin myotoxicity | AID 602340 | C2C12 myotubes + simvastatin, ATP luminescence, 48 h; scaled: DMSO 0, geranylgeraniol control 100 | hit rate 0.78% among 330,000 | rescue of ATP level, % at 7.49 µM;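 active means mean ATP rescue above about 67%, or every replicate alone reaching that limit, limit read from the data, passing the limit was not always enough; inconclusive means no clear call, values can overlap the other calls; inactive means mean under the limit and some replicate under it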;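 further: myotubes were challenged with 10 µM simvastatin during compound exposure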
* hit, by the source's call; ? = inconclusive; . = no result given.

SMILES	XiGFP reactiv	FGF22 binding	PglD inh	DENV2 CPE	E-selectin induc	C2C12 statin
C[C@@H]1CN([C@H](C)CO)C(=O)c2cc(-c3ccccc3)cnc2O[C@@H]1CN(C)C(=O)Cc1cccnc1	0	0	-2	13	0	3
COc1ccc(C(C)(C)C)cc1S(=O)(=O)N1CCC(C(N)=O)CC1	0	.	.	.	.	6
CCC(=O)N[C@@H]1CC[C@H](CC(=O)NCC2CC2)O[C@@H]1CO	0	.	.	.	.	.
COc1ccc(C(CC(=O)N2CCCC(C)C2)c2c(O)cc(OC)cc2OC)cc1 (stereo not given)	0	0	4	14	0	21
Nc1ncnc2c1ncn2[C@@H]1O[C@H](C(=O)N[C@@H](CCc2ccccc2)C(=O)O)[C@@H](O)[C@H]1O	1	0	.	28*	0	.
O=S(=O)(NCc1ccco1)c1ccc(S(=O)(=O)N2CCCCC2)cc1	.	0	2	10	.	118*
CCC(=O)N1C[C@H](C)[C@H](OC)CN(C)C(=O)c2ccc(NC(=O)c3ccc(F)cc3)cc2OC[C@@H]1C	0	0	1	6	0	9
C[C@H](CO)N1C[C@H](C)[C@H](CN(C)C(=O)C2CCCCC2)OCCCC[C@H](C)Oc2ccc(NC(=O)c3ccccc3)cc2C1=O	0	0	-2	-2	0	.
c1ccc(CCCCN2C(Nc3ccccc3)=NC[C@@H]2Cc2ccccc2)cc1	-1	0	1	24*	0	5
C[C@H](CO)N1C[C@H](C)[C@H](CN(C)C(=O)NC2CCCCC2)OCCCC[C@H](C)Oc2ccc(NC(=O)Nc3cccc4ccccc34)cc2C1=O	0	0	-2	-4	0	137*
Cc1cc2occ(CC(=O)NC3CCCc4ccccc43)c2cc1C (stereo not given)	0	43*	.	18	.	.
O=C(C[C@H]1CC[C@H]2[C@@H](COC[C@H](O)CN2Cc2cccc(C(F)(F)F)c2)O1)NCCc1ccccc1	0	0	4	0	0	-17
COc1cccc(-c2ccc3c(c2)[C@@H]2[C@@H](CCN2C(=O)NC2CCCCC2)[C@H](CO)N3C)c1	0	.	.	1	0	.
C[C@@H]1CN([C@H](C)CO)C(=O)c2ccccc2-c2ccccc2CO[C@@H]1CN(C)C(=O)[C@H]1CCCN1C	0	0	1	79*	0	-12
COc1ccc(-c2cc(C(=O)NC3=NCCS3)c3ccccc3n2)cc1OC	0	42	.	8	0	.
COCC(=O)Nc1ccc2c(c1)OC[C@@H](C)N(C)C[C@H](C)[C@H](OC)CN(C)C2=O	0	0	0	-6	0	3
O=C1[C@H]2[C@@H](c3ccc(F)cc3)N3C(=O)N(c4cccc(F)c4)C(=O)[C@@]3(Cc3ccc(Cl)cc3)[C@H]2C(=O)N1C1CCCCC1	0	0	0	24*	0	-1
O=C(Cc1n[nH]c(=O)[nH]c1=O)N/N=C/c1ccccc1O	.	.	-1	.	.	9
C[C@@H]1CN([C@@H](C)CO)C(=O)Cc2cc(NC(=O)CCC(F)(F)F)ccc2O[C@H]1CN(C)S(=O)(=O)c1ccc(F)cc1	0	0	0	10	0	20
COc1ccc(-c2[nH]ncc2CN(C)Cc2cccnc2)c(OC)c1	1	43*	-1	2	.	-5
O=C(/C=C/c1ccco1)N1CCCC(c2ccccc2)C1 (stereo not given)	0	44*	.	.	.	.
O=[N+]([O-])c1cccc(S(=O)(=O)Nc2cccc(-c3ccc(N4CCOCC4)nn3)c2)c1	0	0	5	-2	-1	1
COc1cccc(-c2ccc3c(c2)[C@H]2[C@H](CCN2C(=O)Nc2ccccc2OC)[C@H](CO)N3C)c1	0	0	-3	15	0	41
CCCNC(=O)C[C@H]1CC[C@H]2[C@H](COc3ccc(NC(=O)NCC)cc3C(=O)N2C)O1	0	0	0	2	0	20
CCN(CC)C(=S)SCC(=O)Nc1ccc(S(N)(=O)=O)cc1	0	43*	-2	2	0	6
SMILES	XiGFP reactiv	FGF22 binding	PglD inh	DENV2 CPE	E-selectin induc	C2C12 statin
COC(=O)C[C@H]1CC[C@H]2[C@@H](COc3ccc(NC(=O)c4cnccn4)cc3C(=O)N2C)O1	1	0	2	144*	1	-6
Cc1ccc(OCC(=O)NC2CCSc3ccccc32)cc1 (stereo not given)	0	0	7	26*	.	2
CC(C)c1ccc(C(=O)N/N=C/c2cccc(Cl)c2Cl)cc1	.	.	-1	.	.	113*
Cc1cc2nc(C(C)(C)C)cc(N)n2n1	0	0	-1	-3	2	10
CC(C)CC1C(=O)N(Cc2cn(Cc3ccco3)nn2)CCS(=O)(=O)N1Cc1ccc(-c2ccc(Cl)cc2)cc1 (stereo not given)	0	0	.	23*	.	28
O=C(C1CCCC1)N1CCC(CC2CC(c3ccc(Cl)cc3)=NO2)(C(=O)NCC2CCCCC2)CC1 (stereo not given)	0	0	-2	-9	0	24
O=C1c2ccccc2C(=O)N1CC1=CCS(=O)(=O)C1	.	.	0	.	.	112*
C[C@@H]1CN([C@H](C)CO)C(=O)c2cc(C#Cc3ccccc3F)cnc2O[C@@H]1CN(C)C(=O)c1ccc2c(c1)OCO2	0	1	1	1	-1	-4
O=S(=O)(NC(=S)NC1CCCCC1)c1cccs1	0	43*	.	-8	0	.
CC1(C)CC(=O)c2cnc(NC(=O)CCc3ccccc3)nc2C1	.	.	0	.	.	93*
C[C@@H]1CCCCO[C@H](CN(C)Cc2ccccc2)[C@@H](C)CN([C@@H](C)CO)C(=O)c2cc(NC(=O)c3ccccc3)ccc2O1	0	0	2	54*	.	.
CN(C)S(=O)(=O)c1cccc2c1C(=O)c1ccccc1C2=O	0	1	.	23*	.	.
COc1cccc(-c2ccc3c(c2)O[C@@H](CN(C)Cc2cncnc2)[C@H](C)CN([C@H](C)CO)S3(=O)=O)c1	-1	0	0	7	0	-47
CS/C(=N\S(=O)(=O)c1cccs1)Nc1ccc(F)c(Cl)c1	0	1.3*	.	9	.	.
C[C@H](CO)N1C[C@H](C)[C@H](CN(C)C(=O)c2ccc(F)cc2)Oc2ncc(C#CCN(C)C)cc2C1=O	-1	1	-8	35*	0	16
C[C@@H]1CN([C@@H](C)CO)S(=O)(=O)c2ccc(-c3ccncc3)cc2O[C@@H]1CN(C)Cc1ccc(Oc2ccccc2)cc1	-1	0	-3	-33	0	-30
O=C(C[C@@H]1CC[C@H]2[C@@H](COC[C@H](O)CN2Cc2cc(F)ccc2F)O1)NCc1ccccc1	0	0	-2	4	0	-11
COc1ccccc1-c1ccc([C@H]2[C@@H](CO)N3CCCCN(Cc4ccncc4)C[C@H]23)cc1	0	.	3	.	0	4
Cc1cc(C)n(-c2ccc(NC(=O)C3CCCCN3C(=O)c3occc3C)cc2)n1 (stereo not given)	0	40	5	14	6	2
CCOC(=O)[C@H]1[C@H]2COc3ccc(Br)cc3[C@H]2N2C(=O)CNC(=O)[C@@]12C	0	0	-1	62*	0	-4
COc1ccc(-c2cc(C#N)nc(Cl)n2)cc1	0	0	.	0	6	.
CNc1nc2c(N)ncnc2n1[C@H]1O[C@@H](CO)[C@H](O)[C@@H]1O	0	0	3	-2	0	-1
